In ChEMBL document CHEMBL1124216, “A novel class of potential central nervous system agents. 3-Phenyl-2-(1-piperazinyl)-5H-1-benzazepines” (1988):

Columns and labels:
Type in all cases: functional
[1] = tested on: Canis familiaris; test: Inhibition of apomorphine induced emesis in dogs at 1 mg/kg of dose.; conditions: Canis lupus familiaris
Summary of the method: (§1)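 Beagle dogs (10-15 kg), groups of three, given compound po in a gelatin capsule; 2 h later apomorphine hydrochloride 0.3 mg/kg sc. Vomiting counted for 1 h; mean inhibition as percent of control. ED50 is the dose giving 50% inhibition of emesis, by Litchfield-Wilcoxon.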

[2] = tested on: Mus musculus; test: Antimaximal electroshock seizure (MES) activity in mice after peroral administration of 100 mg/kg of compound; 0/5; conditions: route oral
[3] = tested on: Mus musculus; test: 3,4 -Dihydroxy phenylacetic acid (DOPAC) levels in mouse brain at 10 mg/kg dose.
Summary of the method: (§2)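 Male Std-ddY mice, 20-25 g, dosed orally with compound in 0.5% aqueous tragacanth. DOPAC was measured fluorometrically after purification by column chromatography on Sephadex G-10 and QAE-Sephadex. Brains from five mice per compound were pooled for each determination.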

[4] = tested on: Mus musculus; test: 3,4 -Dihydroxy phenylacetic acid (DOPAC) levels in mouse brain at 50 mg/kg dose.; summary of the method: as §2
[5] = tested on: Mus musculus; test: The homovanillic acid (HVA) levels in mouse brain at 10 mg/kg of dose.
Summary of the method: (§3)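 Mice dosed orally in 0.5% aqueous tragacanth; brains of five mice per compound pooled. Homovanillic acid measured in brain extracts and reported as brain level.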

[6] = tested on: Mus musculus; test: The homovanillic acid (HVA) levels in mouse brain at 50 mg/kg of dose.; summary of the method: as §3
[7] = tested on: Mus musculus; test: Exploratory activity of mice determined by an antimex activity meter, 10 mg/kg of dose was administered perorally; conditions: route oral
[8] = tested on: Mus musculus; test: Exploratory activity of mice determined by an antimex activity meter, 50 mg/kg of dose was administered perorally; conditions: Mus musculus, po
Summary of the method: (§4)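 Male Std-ddY mice (20-25 g), five per dose; compound in 0.5% aqueous tragacanth given orally. Two hours later each mouse placed in an Animex activity meter cage and locomotor activity counted for 3 min. Mean suppression expressed as percent inhibition of control; ED50 by Litchfield-Wilcoxon.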

[9] = tested on: Mus musculus; test: Antireserpine activity(RES) of mice after peroral administration of 50 mg/kg of compound; No inhibition; conditions: route oral
[10] = tested on: Mus musculus; test: Antiexploratory activity (EXPL) of mice determined by an antimex activity meter, 50 mg/kg of dose was administered perorally; Slight inhibition (31-50%); conditions: route oral
[11] = tested on: Mus musculus; test: Antitremorine activity(TRM) of mice after peroral administration of 100 mg/kg of compound; No inhibition; conditions: route oral
[12] = tested on: Mus musculus; test: Antimaximal electroshock seizure (MES) activity in mice after peroral administration of 10 mg/kg of compound; 0/5; conditions: route oral
[13] = tested on: Mus musculus; test: Antipentylene tetrazole activity was determined in mice when administered perorally; conditions: po
Summary of the method: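 Groups of five male Std-ddY mice received compound orally in 0.5% tragacanth, then pentylenetetrazole 175 mg/kg ip. Blockade of the tonic extensor component scored as anticonvulsant. ED50 was the dose protecting 50% of animals (Litchfield-Wilcoxon).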

[14] = tested on: Mus musculus; test: Antimaximal electroshock seizure (MES) activity in mice after peroral administration of 100 mg/kg of compound; 4/5; conditions: route oral
[15] = tested on: Mus musculus; test: Antimaximal electroshock seizure activity was determined in mice when administered perorally; conditions: po
[16] = tested on: Mus musculus; test: Antiexploratory activity (EXPL) of mice determined by an antimex activity meter, 100 mg/kg of dose was administered perorally; No inhibition; conditions: route oral
[17] = tested on: Mus musculus; test: Antitremorine activity(TRM) of mice after peroral administration of 100 mg/kg of compound; conditions: route oral
[18] = tested on: Mus musculus; test: Antitremorine activity(TRM) of mice after peroral administration of 10 mg/kg of compound; Slight inhibition (31-50%); conditions: route oral
[19] = tested on: Mus musculus; test: Antireserpine activity (RES) of mice after peroral administration of 100 mg/kg of compound; No inhibition; conditions: route oral
[20] = tested on: Mus musculus; test: Antireserpine activity (RES) of mice after peroral administration of 100 mg/kg of compound; […]; conditions: route oral
[21] = tested on: Mus musculus; test: Antiexploratory activity (EXPL) of mice determined by an antimex activity meter, mg/kg of dose was administered perorally; Slight inhibition (31-50%)
[22] = tested on: Mus musculus; test: Antireserpine activity (RES) of mice after peroral administration of mg/kg of compound; Slight inhibition (31-50%)
[23] = tested on: Mus musculus; test: Antitremorine activity(TRM) of mice after peroral administration of mg/kg of compound; No inhibition
[24] = tested on: Canis familiaris; test: Inhibition of apomorphine induced emesis in dogs when administered perorally; conditions: Canis lupus familiaris, po; summary of the method: as §1
[25] = tested on: Mus musculus; test: Inhibition of conditioned avoidance response in mice when administered perorally; conditions: po
Summary of the method: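 One-way active avoidance in male Std-ddY mice in a dark/light two-compartment box. Mice trained to move to the lit side on a warning stimulus to escape floor shock; groups of 10 avoiding at >80% in 10 trials. Compound po in 0.5% tragacanth. ED50 is the dose halving avoidance rate (Litchfield-Wilcoxon).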

[26] = tested on: Mus musculus; test: Concentration of compound that causes catalepsy in the mice when administered perorally; conditions: po
Summary of the method: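 Male Std-ddY mice were dosed orally, vehicle 0.5% aqueous tragacanth. At 2 h, forepaws were placed on a rod 4.5 cm high. Failure to remove the paws within 30 s in three successive trials was scored cataleptic. ED50 was the dose giving catalepsy in 50% of mice (Litchfield-Wilcoxon).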

[27] = tested on: Mus musculus; test: Concentration of compound that causes ptosis in the mice when administered perorally; conditions: po
Summary of the method: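 Five male Std-ddY mice per group were dosed orally in 0.5% aqueous tragacanth. At 2 h, eyelid closure was scored macroscopically (8 open to 0 fully closed). Group mean scores formed a dose-response curve. ED50 was the dose reducing the mean score to 50%.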

[28] = tested on: Mus musculus; test: Antiexploratory activity (EXPL) of mice determined by an antimex activity meter, 100 mg/kg of dose was administered perorally; potent inhibition; conditions: route oral
[29] = tested on: Mus musculus; test: Exploratory activity of mice determined by an antimex activity meter, 100 mg/kg of dose was administered perorally; conditions: route oral; summary of the method: as §4
[30] = tested on: Mus musculus; test: Exploratory activity of mice determined by an antimex activity meter, when administered perorally; conditions: po; summary of the method: as §4
[31] = tested on: Mus musculus; test: Antitremorine activity(TRM) of mice after peroral administration of 100 mg/kg of compound; Slight inhibition (31-50%); conditions: route oral
[32] = tested on: Rattus norvegicus; test: Inhibition of self-stimulation response in rats when administered perorally.; conditions: po
Summary of the method: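 Male Wistar HLA rats (300-400 g) with chronic electrodes in the lateral posterior hypothalamus, lever-pressing steadily at 50-100/min. Self-stimulation counted for 10 min before and 2 h after oral dosing. ED50 is the dose causing ≥50% rate inhibition in half the rats (Litchfield-Wilcoxon).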

[33] = tested on: Mus musculus; test: Antiexploratory activity (EXPL) of mice determined by an antimex activity meter, 10 mg/kg of dose was administered perorally; Slight inhibition (31-50%); conditions: route oral
[34] = tested on: Mus musculus; test: Antireserpine activity (RES) of mice after peroral administration of 50 mg/kg of compound; No inhibition; conditions: route oral
[35] = tested on: Mus musculus; test: Antiexploratory activity (EXPL) of mice determined by an antimex activity meter, 50 mg/kg of dose was administered perorally; potent inhibition; conditions: route oral
[36] = tested on: Mus musculus; test: Antiexploratory activity (EXPL) of mice determined by an antimex activity meter, 100 mg/kg of dose was administered perorally; conditions: route oral
[37] = tested on: Mus musculus; test: Antireserpine activity (RES) of mice after peroral administration of 100 mg/kg of compound; conditions: route oral
[38] = tested on: Mus musculus; test: Antiexploratory activity (EXPL) of mice determined by an antimex activity meter, 10 mg/kg of dose was administered perorally; Moderate inhibition (51-71%); conditions: route oral
[39] = tested on: Mus musculus; test: Antiexploratory activity (EXPL) of mice determined by an antimex activity meter, 50 mg/kg of dose was administered perorally; Potent inhibition; conditions: route oral

Cl.Cl.OCCN1CCN(C2=Nc3ccccc3CC=C2c2ccc(Br)cc2)CC1
inhibition in vivo at 1 mg/kg [1]: 72.5%
Activity [2]: 0
Control [3]: 106%
Control [4]: 291%
Control [5]: 181%
Control [6]: 335%
inhibition in vivo at 10 mg/kg [7]: 31.9%
inhibition in vivo at 50 mg/kg [8]: 36.1%
inhibition in vivo at 50 mg/kg [9]: < 30%
inhibition in vivo at 50 mg/kg [10]: 31%
inhibition in vivo at 100 mg/kg [11]: < 30%

CCN1CCN(C2=Nc3ccc(Cl)cc3CC=C2c2ccccc2)CC1.Cl.Cl
Activity [12]: 0
ED50 [13]: 34.7 mg/kg
Activity [14]: 4
ED50 [15]: 93.1 mg/kg
inhibition in vivo at 100 mg/kg [16]: < 30%
inhibition in vivo at 100 mg/kg [17]: > 71%
inhibition in vivo at 10 mg/kg [18]: 31%
inhibition in vivo at 100 mg/kg [19]: < 30%

CN1CCN(C2=Nc3ccccc3CC=C2c2cccnc2)CC1
Activity [2]: 0
inhibition in vivo at 100 mg/kg [16]: < 30%
inhibition in vivo at 100 mg/kg [20]: > 71%
inhibition in vivo at 100 mg/kg [11]: < 30%

Cl.Cl.OCCN1CCN(C2=Nc3ccccc3CC=C2c2ccccc2)CC1
Activity [2]: 0
ED50 [15]: > 100 mg/kg
Inhibition [21]: 31%
Inhibition [22]: 31%
Inhibition [23]: <30%

Cl.Cl.OCCN1CCN(C2=Nc3ccccc3CC=C2c2ccc(Cl)cc2)CC1
inhibition in vivo at 1 mg/kg [1]: 95.5%
ED50 [24]: 0.19 mg/kg
Activity [2]: 0
Control [3]: 186%
Control [4]: 289%
ED50 [25]: 38.1 mg/kg
ED50 [26]: 66.8 mg/kg
ED50 [27]: 88.7 mg/kg
Control [5]: 265%
Control [6]: 382%
inhibition in vivo at 100 mg/kg [28]: > 71%
inhibition in vivo at 10 mg/kg [7]: 40.8%
inhibition in vivo at 100 mg/kg [29]: 57.3%
ED50 [30]: 73.1 mg/kg
inhibition in vivo at 100 mg/kg [31]: 31%
ED50 [32]: 25.4 mg/kg
inhibition in vivo at 100 mg/kg [19]: < 30%

CN1CCN(C2=Nc3ccccc3CC=C2c2ccc(F)cc2)CC1.Cl.Cl
inhibition in vivo at 1 mg/kg [1]: 100%
ED50 [24]: 0.28 mg/kg
Control [3]: 188%
Control [4]: 306%
ED50 [25]: 14.6 mg/kg
ED50 [26]: 21.5 mg/kg
ED50 [27]: 61 mg/kg
Control [5]: 197%
Control [6]: 400%
inhibition in vivo at 10 mg/kg [33]: 31%
inhibition in vivo at 10 mg/kg [7]: 43.3%
inhibition in vivo at 50 mg/kg [8]: 79.3%
inhibition in vivo at 50 mg/kg [34]: < 30%
ED50 [30]: 8.15 mg/kg
inhibition in vivo at 50 mg/kg [35]: > 70%
ED50 [32]: 4.05 mg/kg

CN1CCN(C2=Nc3ccc(Cl)cc3CC=C2c2ccccc2)CC1.Cl.Cl
Activity [12]: 0
ED50 [13]: 42.9 mg/kg
Activity [14]: 4
ED50 [15]: 89.4 mg/kg
inhibition in vivo at 100 mg/kg [36]: < 30%
inhibition in vivo at 100 mg/kg [37]: < 30%
inhibition in vivo at 100 mg/kg [17]: > 71%

Fc1ccc(C2=CCc3ccccc3N=C2N2CCN(C3CCCCC3)CC2)cc1.O=C(O)/C=C/C(=O)O
inhibition in vivo at 1 mg/kg [1]: 46%
Control [3]: 244%
Control [4]: 334%
inhibition in vivo at 10 mg/kg [38]: 51%
Control [5]: 295%
Control [6]: 343%
inhibition in vivo at 10 mg/kg [7]: 61.4%
inhibition in vivo at 50 mg/kg [8]: 84.6%
inhibition in vivo at 50 mg/kg [39]: > 71%
